HIF activator – HIF pathway transcriptional activation. AID 1910. activation, % at 7.5 µM (by protocol). hit rate 0.32% among 300,000. U2OS HRE-luciferase reporter, luminescence; normalized: DMSO 0%, desferrioxamine 100%;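 active means mean activation of at least 10% of the iron chelator positive control signal, with at least half of replicates also reaching 10%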
AHR activator – activates the human aryl hydrocarbon receptor; activation, % at 5 µM; P35869; AHR-responsive luciferase reporter cells, luminescence; hit rate 2.5% among 320,000; in the data active means activation above about 47%;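 further: 0% = vehicle wells and 100% = reference agonist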
SR-BI DiI inh – blocks mouse SR-BI lipid uptake from DiI-HDL; Q61009; ldlA[mSR-BI] CHO cells, DiI-HDL uptake fluorescence, 3 h; inhibition, % at 12.5 µM; hit rate 0.96% among 320,000; AID 488896;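 active means mean replicate inhibition of at least 70% and a set share of replicates each scoring 70 or more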;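 further: 0% = median of neutral control wells and 100% = median of positive control wells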
Target sequence (Q61009 whole entry, looked up): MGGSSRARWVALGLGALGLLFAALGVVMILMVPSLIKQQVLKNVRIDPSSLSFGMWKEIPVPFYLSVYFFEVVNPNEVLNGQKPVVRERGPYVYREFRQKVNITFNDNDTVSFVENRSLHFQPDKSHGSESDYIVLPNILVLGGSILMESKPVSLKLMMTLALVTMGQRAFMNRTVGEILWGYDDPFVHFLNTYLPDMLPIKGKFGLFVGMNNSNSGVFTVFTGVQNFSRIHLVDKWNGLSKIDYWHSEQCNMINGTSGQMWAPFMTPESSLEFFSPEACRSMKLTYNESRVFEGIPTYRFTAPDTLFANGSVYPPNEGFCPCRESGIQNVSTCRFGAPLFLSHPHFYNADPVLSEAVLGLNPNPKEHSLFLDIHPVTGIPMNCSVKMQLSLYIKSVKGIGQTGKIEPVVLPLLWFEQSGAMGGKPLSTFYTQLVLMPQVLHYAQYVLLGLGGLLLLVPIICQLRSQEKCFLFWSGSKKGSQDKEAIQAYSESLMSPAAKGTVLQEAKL
SR-BI DiI-HDL act – activators of SR-BI mediated HDL lipid uptake; CHO ldlA[mSR-BI] cells, DiI-HDL uptake fluorescence, 3 h; 100 = double the neutral-control signal; activation, % at 12.5 µM; hit rate 0.096% among 320,000;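 active means mean replicate activation of at least 60% and every replicate at or above 60%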;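 further: 0% = median plate neutral-control signal and 100% = twice that signal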
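Test system: SR-BI-overexpressing, LDLR-lacking CHO cells; Medium: Ham's F12 with 0.5% BSA, HEPES 25 mM, pH 7.4; Schedule: 3 h, 37 °C; Technique: bottom-read fluorescence, 550/595 nm.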
FXN GAA850 act – increases GAA850 frataxin promoter reporter activity; HEK293 lucGAA850 FXN promoter luciferase reporter, 24 h; percent of 10 µM SAHA response; activation, % at 6 µM; hit rate 0.56% among 360,000; AID 540364;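 active means activation above the average of all compounds screened plus 3 SD, cutoff fixed separately per campaign, cut at about 7.5% in these data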;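 further: 0% = DMSO wells and 100% = 10 µM SAHA wells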
ABCB6 inh MLPCN – blocks the human ABCB6 transporter; K562-ABCB6 porphyrin accumulation, flow cytometry, 1 h; active compounds read low; fluorescence ratio to DMSO, % at 10 µM; hit rate 0.19% among 360,000;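 active means fluorescence ratio to DMSO below 75%, the collection mean minus 3 SD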;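 further: signal is porphyrin accumulated inside mitochondria; 100% equals median channel fluorescence of DMSO control wells; lower ratio means ABCB6 inhibition with less porphyrin fluorescence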
GAA30 counter – activates GAA30 frataxin promoter, counter-screen for GAA850 activators; HEK293 lucGAA30 FXN promoter luciferase, 24 h; DMSO = 0%, 5 µM ipriflavone = 100%; shares compounds with FXN GAA850 act; AID 588350; activation, % at 6 µM; hit rate 66% among 1,900;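 active means mean activation above the mean of solvent-only control wells plus 3 SD, cut at about 22% in these data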;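 further: counterscreen of GAA850 promoter hits where activity marks nonselective or luminescence artifacts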
GAA850 confirm – GAA850 FXN promoter activation confirmation | shares compounds with FXN GAA850 act | HEK293 lucGAA850 FXN promoter luciferase reporter, 24 h; 100% = activation by SAHA | activation, % at 6 µM | hit rate 86% among 1,900;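 active means mean activation above a set limit taken from the primary screen, cut at about 8% in these data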;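 further: 0% = DMSO wells and 100% = 10 µM SAHA wells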
An asterisk follows results filed as active; i = inactive; / = not tested or not shown. Shown are actives, neighbours in structure and some others; about 3.9% of the full set was active somewhere.

SMILES	HIF activator	AHR activator	SR-BI DiI inh	SR-BI DiI-HDL act	FXN GAA850 act	ABCB6 inh MLPCN	GAA30 counter	GAA850 confirm
COC(=O)C(NC(=O)c1ccc(F)cc1)(Nc1ncc(S(=O)(=O)c2ccc([N+](=O)[O-])cc2)s1)C(F)(F)F (centres undefined)	-0.4	2.6	13.2	-13.2	9.8*	97.0	21.2	14.1*
COn1c(-c2ccccc2)nc2ccc(Cl)cc21	3.3	4.4	5.0	-5.0	0.5	97.0	/	/
COc1ccc(C2=Nn3c(nnc3C3CCCCC3)SC2)cc1OC	-0.2	14.2	-10.0	10.0	13.1*	100.0	13.8	13.2*
CCn1c(-c2ccccc2)csc1=Nc1ccc(O)cc1	-0.3	9.0	-11.4	11.4	9.3*	103.0	99.4*	36.7*
COc1ccccc1NC(=O)N(Cc1ccccc1)c1ccccn1	0.3	12.3	40.4	-40.4	9.7*	89.0	37.9*	19.5*
CC(C)(C)c1cc2nc3c(c(=O)n2[nH]1)CN(Cc1ccccc1)C3=O	0.3	4.5	/	/	-0.5	100.0	/	/
CCOC(=O)CSc1nc(N)c(C#N)cc1C#N	0.1	16.9	2.4	-2.4	11.3*	92.0	51.6*	30.1*
COc1ccc(CCNC(=O)c2cc(-c3ccccc3)on2)cc1OC	/	0.9	39.5	-39.5	10.5*	92.0	62.5*	33.1*
CCS(=O)(=O)N1Cc2ccccc2CC1C(=O)NCC12CC3CC(CC(C3)C1)C2 (centres undefined)	-0.5	-0.1	15.7	-15.7	7.7*	100.0	13.1	8.3*
COc1ccc2cc3cc(C(=O)N4CCCCC4C)oc3nc2c1 (centres undefined)	1.4	-1.0	13.2	-13.2	8.0*	108.0	121.8*	38.2*
CC1(Cc2cc(Cl)ccc2C(F)(F)F)C(=O)Nc2cc(F)ccc21 (centres undefined)	/	/	/	/	0.2	99.0	/	/
COc1ccc(-c2nnc3sc(C4CCCCC4)nn23)cc1OC	1.3	2.5	24.2	-24.2	8.8*	100.0	10.5	10.6*
COc1ccc(N2C(=O)CC(N(CCc3ccc(OC)c(OC)c3)C(=S)Nc3ccccc3)C2=O)cc1 (centres undefined)	0.6	0.9	21.0	-21.0	8.4*	93.0	1.3	10.8*
COc1ccc(OC)c2c1sc(=NC(=O)C(C)(C)C)n2C	0.2	16.2	-25.8	25.8	0.7	95.0	/	/
CCc1nc(Nc2ccc(F)cc2)c2oc3ccccc3c2n1	-0.1	23.8	41.9	-41.9	1.4	97.0	/	/
CC(C)(C)c1cc(CCC(=O)NN)cc(C(C)(C)C)c1O	-0.2	0.9	6.6	-6.6	1.1	93.0	/	/
Cc1ccc(-c2nc(CN3CCCCC3)cc(CN3CCCCC3)c2O)cc1	-0.2	9.2	-42.2	42.2	7.9*	100.0	29.4*	17.4*
N#Cc1c(N)nc2c(c1-c1ccccc1)CCC2	0.5	10.2	10.7	-10.7	8.2*	99.0	62.0*	35.4*
COc1ccc(C(=O)N/N=C(/C)c2ccc(N3CCCCC3)cc2)cc1	3.6	20.8	-7.3	7.3	2.9	103.0	/	/
CC(=NCc1ccco1)c1c(C)[nH]n(-c2nc3ccccc3s2)c1=O	-1.2	-18.1	18.6	-18.6	-9.2	98.0	/	/
CSc1sc(C(=O)NNC(C)=O)c2c1C1(CCC2)SCCS1	0.1	5.9	6.6	-6.6	3.3	99.0	/	/
Brc1ccc(-c2cn3c(n2)SCC3)cc1	3.7	-4.4	-1.4	1.4	6.1	94.0	/	/
Cc1c(C(=O)N2CCCCCC2(C)C(=O)NCC(C)C)oc2ccccc12 (centres undefined)	/	/	/	/	1.5	98.0	/	/
Cc1ccccc1C(=O)Nc1ccccc1	0.8	1.1	-4.4	4.4	2.3	96.0	/	/
COc1ccc2oc(C(=O)Nc3nc(C)cs3)c(C)c2c1	/	31.4	53.0	-53.0	4.7	97.0	/	/
SMILES	HIF activator	AHR activator	SR-BI DiI inh	SR-BI DiI-HDL act	FXN GAA850 act	ABCB6 inh MLPCN	GAA30 counter	GAA850 confirm
COCc1cc(C)nc(SCC(=O)c2ccc(O)c(O)c2)c1C#N	0.2	1.4	8.1	-8.1	10.4*	100.0	39.7*	17.8*
CCOc1cc(C(=O)Nc2cc3c(cc2N2CCCC2)n(C)c(=O)n3C)cc(OCC)c1OCC	0.0	2.8	14.7	-14.7	0.2	95.0	/	/
CN(C)c1nc(OCCNC(=O)COc2ccc(Cl)cc2Cl)nc(N(C)C)n1	-0.4	14.6	22.3	-22.3	8.3*	95.0	15.6	6.3
O=c1[nH]c2ccccc2cc1-c1nnn(-c2ccccc2)n1	-0.2	21.6	6.8	-6.8	-1.7	96.0	/	/
CCS(=O)(=O)N1Cc2ccccc2CC1C(=O)Nc1nccs1 (centres undefined)	2.4	26.9	-24.7	24.7	8.2*	100.0	108.8*	38.3*
C[n+]1c2cc(N)ccc2cc2ccc(N)cc21	/	/	9.1	-9.1	20.0*	i	16.0	137.7*
O=C(Nc1nncs1)c1cccc(S(=O)(=O)N2CCc3ccccc32)c1	-0.5	2.6	-29.0	29.0	1.2	99.0	/	/
O=C(Nc1cc(Br)ccc1O)c1cc(-c2cccs2)on1	2.6	1.6	/	/	3.5	97.0	/	/
O=C(COC(=O)/C=C/c1cccc(C(F)(F)F)c1)NC(c1ccccc1)c1ccccc1	-1.8	1.4	-5.8	5.8	-2.1	102.0	/	/
Cn1c2nc3ccccc3c-2nc2ccccc21	/	/	/	/	11.0*	97.0	114.8*	34.7*
CCn1c2ccc(C)cc2c2nc3cc(C(=O)O)ccc3nc21	1.8	6.5	-29.1	29.1	8.0*	103.0	147.5*	46.8*
Cc1cc(C(=O)Cn2ncc(Cl)c(Cl)c2=O)c(C)n1CC(F)(F)F	-7.3	0.7	46.2	-46.2	13.7*	107.0	20.9	22.5*
C[C@@]12C(=O)N(c3cccc(F)c3)C(=O)N1[C@H](c1ccc(Cl)cc1)[C@@H]1C(=O)N(C3CCCCC3)C(=O)[C@@H]12	-1.9	0.7	-13.4	13.4	11.2*	94.0	7.6	5.3
CCOC(=O)c1c(NC(C)=O)sc2c(O)cccc12	-0.6	-0.3	-5.9	5.9	-0.2	95.0	/	/
Cc1ccc2nc(-c3ccc(NS(=O)(=O)c4ccc(F)c(F)c4)cc3)sc2c1	1.4	6.0	13.7	-13.7	10.2*	96.0	108.3*	35.1*
CCOC(=O)N1CCN(C(=O)c2ccc(NS(C)(=O)=O)cc2)CC1	0.0	-4.9	-13.6	13.6	9.4*	99.0	26.6*	16.5*
C=C1c2cccc(O)c2C(=O)C2C(=O)[C@]3(O)C(=O)C(C(N)=O)C(=O)[C@@H](N(C)C)[C@@H]3[C@@H](O)[C@H]12 (some centres undefined)	/	-2.0	-4.9	4.9	18.4*	93.0	16.2	7.3
S=C(NCCc1ccccc1)Nc1ccccn1	1.6	8.3	6.8	-6.8	8.0*	102.0	98.1*	30.2*

Assay outcomes from PubChem BioAssay.
